# Active and inactive are the calls of the source. The rule behind the calls is not given here.
# Experiments:
# [1] = target: Cyclin-dependent kinase 2/cyclin A (Homo sapiens, UniProt P24941); experiment: Inhibition of CDK2/cyclin A; format: protein-complex assay
# Aurora kinase A = target: T1, Aurora kinase A (Homo sapiens, UniProt O14965); experiment: Inhibition of Aurora-A
# T1 sequence (O14965 whole entry): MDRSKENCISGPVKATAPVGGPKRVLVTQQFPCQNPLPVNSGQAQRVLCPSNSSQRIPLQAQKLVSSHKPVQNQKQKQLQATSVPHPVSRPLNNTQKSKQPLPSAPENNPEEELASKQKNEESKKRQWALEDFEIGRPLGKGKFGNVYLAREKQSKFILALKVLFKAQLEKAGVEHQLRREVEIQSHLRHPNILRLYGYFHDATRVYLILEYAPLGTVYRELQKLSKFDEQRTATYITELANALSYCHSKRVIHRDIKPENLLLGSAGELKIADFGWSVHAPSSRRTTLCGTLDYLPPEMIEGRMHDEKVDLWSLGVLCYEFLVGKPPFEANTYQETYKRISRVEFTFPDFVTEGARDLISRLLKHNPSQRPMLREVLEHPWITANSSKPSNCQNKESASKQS
# [2] = target: Cell division cycle 7-related protein kinase (Homo sapiens, UniProt O00311); experiment: Inhibition of CDC7
# [3] = target: Cyclin-dependent kinase 5 activator 1 (Homo sapiens, UniProt Q15078); experiment: Inhibition of CDK5/P25
# [4] = target: Serine/threonine-protein kinase Chk1 (Homo sapiens, UniProt O14757); experiment: Inhibition of CHK1
# [5] = target: Serine/threonine-protein kinase 26 (Homo sapiens, UniProt Q9P289); experiment: Inhibition of MST4
# [6] = target: Proto-oncogene tyrosine-protein kinase receptor Ret (Homo sapiens, UniProt P07949); experiment: Inhibition of RET
# [7] = Inhibition of SULU1
# [8] = target: High affinity nerve growth factor receptor (Homo sapiens, UniProt P04629); experiment: Inhibition of TRKA
# MDA-MB-468 = experiment: Antiproliferative activity against human MDA-MB-468 cells; format: functional, cell-based
# [9] = Antiproliferative activity against human SUP-M2 cells; format: functional, cell-based
# A2780 [10] = experiment: Cell cycle arrest in human A2780 cells assessed as accumulation at G2/M phase at 0.05 to 5 uM after 24 hrs by FACS analysis; format: functional, cell-based
# Procedure, shortened: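 A2780 cells were exposed for 24 h to 0.05, 0.5 or 5 µM. Cell-cycle distribution was read by flow cytometry (FACS), scoring G2-M accumulation. Nocodazole-treated cells served as positive control.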
# A2780 [11] = experiment: Cell cycle arrest in human A2780 cells assessed as increase of phospho Ser10 histone H3 level after 24 hrs by Western blotting analysis; format: functional, cell-based
# Procedure, shortened: (§1)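 A2780 cells were treated for 24 h at 0.05, 0.5 and 5 µM, with nocodazole as positive control. Lysates were immunoblotted for pSer10 histone H3, pThr199 nucleophosmin, cyclin B1, cyclin A, PARP cleavage and caspase 3 activation.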
# A2780 [12] = experiment: Induction of apoptosis in human A2780 cells assessed as caspase3 activation at 5 uM after 24 hrs by Western blotting analysis; format: functional, cell-based; procedure, shortened: as §1
# [13] = Solubility of the compound at pH 7; format: physicochemical; settings: buffer
# [14] = Terminal half life in Nu/Nu Balb Harlan mouse at 10 mg/kg, po; format: ADME, organism-based; set-up: dose 10 mg/kg, route oral; settings: in vivo, read-out: beta t1/2 (converted)
# Proto-oncogene tyrosine-protein kinase receptor Ret, sequence (P07949 whole entry): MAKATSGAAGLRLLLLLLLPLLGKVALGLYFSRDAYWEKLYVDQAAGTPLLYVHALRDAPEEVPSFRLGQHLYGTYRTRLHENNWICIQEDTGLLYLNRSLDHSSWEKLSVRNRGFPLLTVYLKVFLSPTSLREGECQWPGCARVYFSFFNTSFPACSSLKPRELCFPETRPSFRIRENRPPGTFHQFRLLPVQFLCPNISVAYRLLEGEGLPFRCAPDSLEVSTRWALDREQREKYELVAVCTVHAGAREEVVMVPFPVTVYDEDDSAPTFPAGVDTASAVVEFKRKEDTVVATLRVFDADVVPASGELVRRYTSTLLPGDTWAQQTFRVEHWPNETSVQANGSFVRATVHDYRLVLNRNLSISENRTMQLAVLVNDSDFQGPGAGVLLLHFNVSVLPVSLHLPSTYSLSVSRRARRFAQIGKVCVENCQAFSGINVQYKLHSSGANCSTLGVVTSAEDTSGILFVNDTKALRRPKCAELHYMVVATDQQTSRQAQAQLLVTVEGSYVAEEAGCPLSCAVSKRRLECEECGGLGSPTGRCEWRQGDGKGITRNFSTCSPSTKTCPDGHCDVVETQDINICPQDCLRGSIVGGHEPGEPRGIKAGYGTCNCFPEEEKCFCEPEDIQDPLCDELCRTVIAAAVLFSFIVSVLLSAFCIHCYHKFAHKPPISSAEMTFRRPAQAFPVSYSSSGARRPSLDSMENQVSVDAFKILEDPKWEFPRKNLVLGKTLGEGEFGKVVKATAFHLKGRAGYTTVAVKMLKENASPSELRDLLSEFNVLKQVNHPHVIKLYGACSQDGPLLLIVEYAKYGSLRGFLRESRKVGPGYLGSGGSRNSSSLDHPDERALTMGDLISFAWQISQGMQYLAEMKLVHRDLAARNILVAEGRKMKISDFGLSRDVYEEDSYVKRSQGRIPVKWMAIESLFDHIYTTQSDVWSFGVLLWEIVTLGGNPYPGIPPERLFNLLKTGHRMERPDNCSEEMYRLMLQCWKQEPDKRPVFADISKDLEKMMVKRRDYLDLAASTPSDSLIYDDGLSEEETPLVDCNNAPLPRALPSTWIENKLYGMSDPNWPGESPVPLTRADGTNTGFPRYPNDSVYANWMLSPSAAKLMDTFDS
# Cell division cycle 7-related protein kinase, sequence (O00311 whole entry): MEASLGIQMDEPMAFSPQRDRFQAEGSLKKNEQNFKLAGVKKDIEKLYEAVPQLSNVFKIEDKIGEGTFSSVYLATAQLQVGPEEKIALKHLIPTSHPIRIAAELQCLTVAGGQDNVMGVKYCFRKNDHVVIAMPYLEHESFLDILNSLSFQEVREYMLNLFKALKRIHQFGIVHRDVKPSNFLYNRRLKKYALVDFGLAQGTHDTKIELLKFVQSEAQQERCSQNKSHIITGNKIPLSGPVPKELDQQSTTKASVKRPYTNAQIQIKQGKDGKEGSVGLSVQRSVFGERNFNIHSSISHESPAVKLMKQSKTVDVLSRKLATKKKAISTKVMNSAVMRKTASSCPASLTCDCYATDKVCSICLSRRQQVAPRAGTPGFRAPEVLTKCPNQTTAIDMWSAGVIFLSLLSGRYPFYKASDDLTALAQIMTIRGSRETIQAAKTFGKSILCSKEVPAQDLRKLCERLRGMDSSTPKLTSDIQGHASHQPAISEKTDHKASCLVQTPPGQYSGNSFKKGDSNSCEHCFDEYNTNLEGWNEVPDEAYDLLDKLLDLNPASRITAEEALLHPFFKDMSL
# Serine/threonine-protein kinase Chk1, sequence (O14757 whole entry): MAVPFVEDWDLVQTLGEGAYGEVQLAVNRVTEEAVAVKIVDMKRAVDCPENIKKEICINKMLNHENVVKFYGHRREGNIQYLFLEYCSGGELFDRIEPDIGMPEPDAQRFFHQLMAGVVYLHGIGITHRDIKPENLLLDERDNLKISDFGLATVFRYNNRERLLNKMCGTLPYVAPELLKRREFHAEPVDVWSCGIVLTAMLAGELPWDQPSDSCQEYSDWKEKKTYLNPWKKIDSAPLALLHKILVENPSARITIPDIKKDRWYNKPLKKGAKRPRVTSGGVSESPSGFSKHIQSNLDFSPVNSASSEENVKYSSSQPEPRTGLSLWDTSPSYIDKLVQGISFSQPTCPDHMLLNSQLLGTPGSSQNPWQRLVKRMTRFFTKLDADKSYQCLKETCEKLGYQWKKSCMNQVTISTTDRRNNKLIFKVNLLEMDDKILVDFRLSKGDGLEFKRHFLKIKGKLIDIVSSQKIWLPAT
# High affinity nerve growth factor receptor, sequence (P04629 whole entry): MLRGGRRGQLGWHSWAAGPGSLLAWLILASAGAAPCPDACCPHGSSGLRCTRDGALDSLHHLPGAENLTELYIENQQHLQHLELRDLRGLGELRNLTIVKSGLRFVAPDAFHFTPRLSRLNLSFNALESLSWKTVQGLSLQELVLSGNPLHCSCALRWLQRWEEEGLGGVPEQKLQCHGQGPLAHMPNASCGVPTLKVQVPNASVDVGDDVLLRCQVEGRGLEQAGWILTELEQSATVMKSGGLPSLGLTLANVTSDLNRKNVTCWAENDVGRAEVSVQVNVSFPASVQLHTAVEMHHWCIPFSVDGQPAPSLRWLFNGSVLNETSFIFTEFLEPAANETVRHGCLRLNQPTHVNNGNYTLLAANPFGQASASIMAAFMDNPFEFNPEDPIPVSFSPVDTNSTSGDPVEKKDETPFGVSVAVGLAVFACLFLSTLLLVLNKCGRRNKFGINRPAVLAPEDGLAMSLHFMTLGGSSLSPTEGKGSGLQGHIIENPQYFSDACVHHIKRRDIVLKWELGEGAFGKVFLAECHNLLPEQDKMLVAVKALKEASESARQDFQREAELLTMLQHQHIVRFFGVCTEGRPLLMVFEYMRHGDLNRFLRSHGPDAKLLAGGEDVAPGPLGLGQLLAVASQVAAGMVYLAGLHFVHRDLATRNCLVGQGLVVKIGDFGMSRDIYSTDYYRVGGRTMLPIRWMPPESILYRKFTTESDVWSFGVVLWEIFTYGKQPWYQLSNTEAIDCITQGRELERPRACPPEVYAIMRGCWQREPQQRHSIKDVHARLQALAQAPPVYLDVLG
# Serine/threonine-protein kinase 26, sequence (Q9P289 whole entry): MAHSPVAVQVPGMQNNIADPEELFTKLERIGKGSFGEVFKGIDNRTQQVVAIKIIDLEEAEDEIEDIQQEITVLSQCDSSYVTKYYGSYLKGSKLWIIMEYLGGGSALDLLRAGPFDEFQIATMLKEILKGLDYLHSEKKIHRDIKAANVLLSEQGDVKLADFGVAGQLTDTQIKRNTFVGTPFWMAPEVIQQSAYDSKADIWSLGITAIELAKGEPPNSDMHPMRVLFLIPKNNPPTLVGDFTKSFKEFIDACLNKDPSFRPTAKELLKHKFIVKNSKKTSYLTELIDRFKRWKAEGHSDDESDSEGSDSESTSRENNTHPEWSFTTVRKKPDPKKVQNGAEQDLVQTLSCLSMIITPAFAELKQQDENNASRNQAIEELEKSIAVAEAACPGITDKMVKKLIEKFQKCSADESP
# Cyclin-dependent kinase 5 activator 1, sequence (Q15078 whole entry): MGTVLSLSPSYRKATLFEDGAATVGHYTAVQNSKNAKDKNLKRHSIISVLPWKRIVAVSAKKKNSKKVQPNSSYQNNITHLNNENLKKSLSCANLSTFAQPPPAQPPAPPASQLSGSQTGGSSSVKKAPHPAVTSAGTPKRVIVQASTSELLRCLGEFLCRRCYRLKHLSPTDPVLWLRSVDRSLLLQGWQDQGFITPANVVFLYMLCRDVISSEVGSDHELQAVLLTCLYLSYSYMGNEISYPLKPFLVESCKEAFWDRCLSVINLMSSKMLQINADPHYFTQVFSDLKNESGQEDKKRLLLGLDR
compound,measurement,setting,value
CN1CCN(c2ccc(OC(F)(F)F)c(Nc3nccc(-c4cc5c(n4C)CCNC5=O)n3)c2)CC1,IC50,[1],> 10 µM
same,IC50,Aurora kinase A,> 10 µM
same,IC50,[2],> 10 µM
same,IC50,[3],> 10 µM
same,IC50,[4],> 10 µM
same,IC50,[5],> 10 µM
same,IC50,[6],> 10 µM
same,IC50,[7],> 10 µM
same,IC50,[8],> 10 µM
same,IC50,MDA-MB-468,0.041 µM
same,IC50,[9],0.053 µM
same,Activity,A2780 [10],Active
same,Activity,A2780 [11],Dose-dependent effect
same,Activity,A2780 [12],Active
same,solubility,[13],163 µM
same,half-life,[14],1.4 h
